# Measured values collected from several papers.
# Cell line: NCI-H460
# Effect on: cell growth or viability
SMILES,method,concentration,time,measurement,result
COc1ccc(C(=O)/C=C/c2cccc3ccccc23)cc1S(N)(=O)=O,SRB,10 µM,,inhibition,98%
CCc1n(Cc2ccc3ccccc3n2)cc[n+]1Cc1ccc2ccccc2c1,SRB,,,TGI,10800 nM
C/C=C/C(=O)Nc1cc(Nc2nc(Nc3cnn(C)c3)c3sccc3n2)c(OC)cc1N(C)CCN(C)C,MTT,,,IC50,> 50000 nM
CN1C[C@H](C(=O)N[C@]2(C)O[C@@]3(O)[C@@H]4CCCN4C(=O)[C@H](Cc4ccccc4)N3C2=O)C[C@@H]2c3cccc4[nH]cc(c34)C[C@H]21,MTT,,72 h,EC50,67000 nM
COc1ccc(C(=O)/C=C/c2cccc(Cl)c2Cl)cc1S(N)(=O)=O,SRB,,48 h,GI50,1900 nM
C=C(Cl)C(=O)Nc1cc(Nc2nc(Nc3cnn(C)c3)c3sccc3n2)c(OC)cc1N1CCN(C)CC1,MTT,,,IC50,239 nM
COc1ccc(-c2ccc(-c3ccc(C(=N)N)nc3)s2)cc1,SRB,,,GI50,520 nM
CCCc1n(Cc2ccc3ccccc3n2)cc[n+]1Cc1ccc2ccccc2c1,SRB,,,TGI,10600 nM
C=C(Cl)C(=O)Nc1cc(Nc2nc(N3CCSCC3)c3sccc3n2)c(OC)cc1N(C)CCN(C)C,MTT,,,IC50,1320 nM
COc1ccc(C(=O)/C=C/c2ccc(Cl)c(Cl)c2)cc1S(N)(=O)=O,SRB,,48 h,GI50,2800 nM
Cc1n(Cc2ccc3ccccc3n2)cc[n+]1Cc1ccc2ccccc2c1,SRB,,,TGI,14400 nM
COc1ccc(C(=O)/C=C/c2ccc3ccccc3c2)cc1S(N)(=O)=O,SRB,,48 h,GI50,3000 nM
S=C([S][Au-][P+](CCCCCC[P+]([Au-][S]C(=S)n1cccn1)(c1ccccc1)c1ccccc1)(c1ccccc1)c1ccccc1)n1cccn1,SRB,,,GI50,1430 nM
C=CC(=O)Nc1cc(Nc2nc(N3CCc4sccc4C3)c3cccnc3n2)c(OC)cc1N1CCN(C(C)=O)CC1,MTT,,,IC50,> 50000 nM
c1ccc(-c2n(Cc3ccc4ccccc4c3)cc[n+]2Cc2ccc3ccccc3c2)cc1,SRB,,,TGI,2870 nM
COc1ccc(-c2ccc(-c3ccc(C(=N)N)nc3)s2)cc1Cl,SRB,,,GI50,1800 nM
COc1ccc(C(=O)/C=C/c2cc3c(cc2Br)OCO3)cc1S(N)(=O)=O,SRB,,48 h,GI50,4000 nM
C=CC(=O)Nc1cc(Nc2nc(N3CCc4sccc4C3)c3cccnc3n2)c(OC)cc1N(C)C,MTT,,,IC50,> 50000 nM
COc1ccc(C(=O)/C=C/c2ccccc2Br)cc1S(N)(=O)=O,SRB,,48 h,GI50,2000 nM
C=CC(=O)Nc1cc(Nc2nc(N3CCc4sccc4C3)c3cccnc3n2)c(OC)cc1N1CCC(N(C)C)CC1,MTT,,,IC50,558 nM
